The EternaBench riboswitch data

Test system: MS2 coat protein
Experiment: apparent Kd, MS2 coat protein; higher = weaker binding; RNA-MaP array; FMN 200 µM where present
Procedure, shortened: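 The titrant was SNAP-549-labelled MS2 coat protein, run from 0.7 or 1.5 nM in doubling steps to 3 µM. It was applied to designs transcribed by stalled E. coli RNA polymerase on Illumina sequencing-chip clusters, without ligand first and then with constant ligand, in 100 mM Tris-HCl pH 7.5, 80 mM KCl, 4 mM MgCl2, BSA, DTT, yeast tRNA and Tween-20. The apparent Kd is the median of filtered per-cluster binding-curve fits, with green signal normalised to red-channel RNA signal and control-cluster median Fmax.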

[1] = designed as: ON switch for flavin mononucleotide, no ligand
[2] = ligand present: flavin mononucleotide, designed as: ON switch for flavin mononucleotide
[3] = designed as: OFF switch for flavin mononucleotide, no ligand
[4] = ligand present: flavin mononucleotide, designed as: OFF switch for flavin mononucleotide

Sequence	apparent Kd [1] [nM]	apparent Kd [2] [nM]	apparent Kd [3] [nM]	apparent Kd [4] [nM]
ACGGUGGUCACAGGAUAUCCGGCACGCGUGCCCGGAGAAGGGUGACUCAGAACCACAUGAGGAUCACCCAUGUGCCUUGCCGUA	186	37.1		
ACAAAUGGAGGAUAUACAUGAGGAUCACCCAUGUAUAUCCUACAUGUGUGAUAAUAAUGUAGAAGGCCAUUUGA			13.7	12
CUAUACAUAUCAGGAUAUCUAUUUCCUACAUGAGGAUCACCCAUGUAGAGGAUCACCCAUGUAAAGGAGAAGGGAUAUGUAUAG	105	20.9		
AUCCGGCGUGUAGGAUAUGGAUCCGAUUAGGAUCCAGAAGGACAUGAGGAUCACCCAUGUACAUGUAAACAGUCAUCACCGGAG			10.2	56.4
UCUGUAGGAAUACAGACGAAGUGGCCAGAAGGUGAAUGCCACAUGAGGAUCACCCAUGUUUCGAUCAAGGAUAUGGUUUCUCAC	312	79.8		
GGAGCACAUAUUAACAUGAGGAUCACCCAUGUCAAAAGACAUGAGGAUAUGGAUCCGAAAAGGAUCUAGAAGGCAUGGUGCUCC	690	22.1		
CUUUUGUGAGGAUAUUAGUAGUAAAUAAAUAAAAUUACUACUGAGAAGGCACAUGAGGAUCACCCAUGUUCUUC			19.4	93.8
GCUGCGCGAGGAUAUGCGGUUUGCGCUGUGGCCCGUGGCGUACAUGAGGAUCACCCAUGUAGAAGGCGUGCGGG			11.6	12.1
AUACUCAUGUAAGGAUAUGCAGCCGUUUCGGCUGCAGAAGGUACUAUAAUACAUGAGGAUCACCCAUGUCUCUCGCAUUGCGAG	131	178		
UUAUUUUUACAGAAGGUUUAAUAAUAUAUAUGAGAAGGAUAUGUAACAUGAGGAUCACCCAUGUUUCACCCAUAUGAGGAUCAU			8.2	7.27
AAUAUAGAAGGAUAUGCAGCCGUGAGCCAUAGAGGAGACGAACAUGAGGAUCACCCAUGUAGAAGGUCUCGAUU			13.1	12.4
CGAAAUGAUAGAGGAUAUGUUUUACAUGAGGAUCACCCAUGUGUACAUGGAUUAAUAUAUAAGUAACAGAAGGCUAUUCAAUCG			18.6	17.3
ACCGAUAGAGGAUAUACAGGUCGAUACAUGAGGAUCACCCAUGUUACCCUCGGUACACCCGUAGAAGGUUGUGGCU			263	248
UAAGGGUAAUGAGGAUAUAACGGGUGACAUGAGGAUCACCCAUGUGGUUUGUUAUGGUCGAGCCGUUAGAAGGCAUUGUAAGCA			1070	1120
AAUAUAGAGCUGGAAAUAAACUCAACAUGAGGAUCACCCAUGUAGGAUAUCAGCACGAUAAGUGCUGAGAAGGACAUCCAGCUC			16.7	17.1
GUAGAGUAGUGAGGAUAUACGAGAUCGAUAGAUCGGCGAUCCAUUAAUACAUGAGGAUCACCCAUGUAGAAGGCACUUCUCUAC			6.31	76.7
GGAUAUGUCGUCUACAUGAGGAUCACCCAUGUCGAUAGACAUGAGGAUAUUGAUAAGAAUUGUAUCGAGAAGGUAUGUAGGUCC	19.3	26.7		
ACAUGAGGAUCUCCCAUGUAAAAUUAGGAUAUAUAACUACACAUGAGGAUCACCCAUGUUUAACCGUAGAAGGGAUAAAUAAUU	986	1020		
CCACCUACUGAGGAUAUUGCAUCACCCGACUGAUAAGAAGGCAGAACAUGAGGAUCACCCAUGUGGGUACUCAC			94	103
GGGCCCGGAGGAUAUACAUGAGGAUCACCCAUGUGCCGGGCCCAACGGGCCCGGCUGUGUAGAAGGCCGGGCCC			13.3	12.5
UGCGGAAUCACAGGAUAUGCGGGAAGAACGAUACCGUACAUGAGGAUCACCCAUGUGGCGGCAAAGCAGAAGGGUGGUUCUCGC	8.42	5.79		
AUGCGUGGCUAGGAUAUCGAGGAAUCUAGCCAGCGAGAAGGAGCCACAUGAGGAUCACCCAUGUGGUGAACCUC			22.8	17.6
AGAUCACAUGAGGAUCACCCAUGUGAGGAUAUGAUACUAUGUACUUCGGUACAUAGUAUCAGAAGGCAUGUGGA			56.7	109
CAGGUAGACUGAGGAUAUACACUAAACAGCUAGUCUAUCUAGCUGAUCACAUGAGGAUCACCCAUGUAGAAGGCAGUCUGCCUG			19.6	56.5
UGUCCAUAGCAGAAGGCUAGAAAACAUGAGGAUCACCCAUGUCAAAAGACUAGAGGAUAUGCUAUGGACUAAGAGCGAAAGCUC			3.97	3.81
GAAUAUUAGCAAGGAUAUCGGCUUACUAUAACUUUAUGCCCUGGGACAUGAGGAUCACCCAUGUACGAGAAGGUGCUUACUACA			18.9	29.4
UUCCUGUCAGGAUAUGACUAGAUGCACGAAAGUGUGUUUAGUUAGAAGGGACAUGAGGAUCACCCAUGUAGUCC			23.5	39
CGUUGUUCCGCAGGAUAUGCAUUGGAUUACAAUGCAGAAGGGCGAUAACAUGAGGAUCACCCAUGUGUGGACAAUGAGGAAGAG	792	55.2		

Sequence	apparent Kd [1] [nM]	apparent Kd [2] [nM]	apparent Kd [3] [nM]	apparent Kd [4] [nM]
CCACCCUGAGGAUAUCCACCCUCAUACAUGAGGAUCACCCAUGUUCAUCCCUGAGUUCCCGGAGAAGGCAGAUUCC			55.3	47.5
AAUUACAUGUAGAAGGUACUUUCAUAAGUGUUGUAAGGAUAUACCAAUUUAUUAGUUUUAAAGAUACAUGAGGAUCACCCAUGU	8.59	8.18		
AGUAACAGAGGAUAUACUAUUUUAUGUAUUUAUUAUUUUAAACAUGAGGAUCACCCAUGUAGAAGGCUGAAUGA			24.7	22.8
CUAUAUAAUACCUCAUGUACAUGAGGAUCACCCAUGUUAACUUAGGAUAUAUUUAUAUUGAUAGAGUAGAAGGAAGUACUAUUU			15.8	13.8
GGAUAGGACAGAGGAUAUACGUGCUAGAGAUUCUAGCAAAAUUUCCUCACAUGAGGAUCACCCAUGUAGAAGGCUGUCCUAUCG			15.6	321
CGGCUCGGAGAGGAUAUGCAGGCCAACGGCACUGCAGAAGGUUCAACAUGAGGAUCACCCAUGUGAUUUCAACU			23.6	33.5
UUACAUACAAAGUUACAUGAGGAUCACCCAUGUUUAUUGGGAAGAAGGGUAACAGUAUUACAUAUAUAGGAUAUUUCACAAAUG	409	251		
UCACGGCAUGUAGGAUAUGCAUAGCAUUGCUAUGCAGAAGGACAUGAGGAUCACCCAUGUAUGUAUUCCAUACUAUUCCCGUGU			7.42	14.8
CCCUCAACAUGAGGAUCACCCAUGUAGGAUAUCGCUAUUGUAAUCAUGAAACAUGAUUACAAUAGCGAGAAGGACAUAUGUUUU			25.9	127
GUCAAGUGAGGAUAUGAUUGUACGGCAGACUAGCGUCUGCAUCAGAAGGCACAUGAGGAUCACCCAUGUUUGUC			19.1	16.9
AAAAAAAGAGGAUAUACAUGAGAAAAAAAAAUGUAAAAAAAACAUGAGGAUCACCCAUGUAGAAGGCUUAAAAA			34.6	45.4
AAGGGCGUGAUAACGCUCAUUAAAACAUGAGGAUCACCCAUGUAGGAUAUCCUACCGAAAUGGUAGGAGAAGGACAAGCAAUGA			21.9	20.8
UGGUACUAGGGAGGAUAUGGGAAGAUACAUGAGGAUCACCCAUGUGUAAGAAUGCCGAGAGGCAACUAGAAGGCCCUAGUACCU	56	6.58		
GGACAUUUACAGAAGGGCAAGUUGGAUCGCGGAUAACGCGAUCCGACUUGCAGGAUAUGUUGAACAUGAGGAUCACCCAUGUCU	7.99	8.52		
AUUAUUGACGAAGGAUAUGGAUACAUGAGGAUCACCCAUGUAUAAUUUGUGUUCUUAUAUUUGAUCCAGAAGGUCGUUGUUUAU			35.8	54.6
GCCUCACAUGAGGAUCACCCAUGUCAGGAUAUAGGAGGCGGUAGAAAUCCUACCGCCGCUAGAAGGGACUGGCA			42.8	90.7
GGAUAGGACAGAGGAUAUACGUGCUAGAGAUACUAGCAAAAUUUCCUUACAUGAGGAUCACCCAUGUAGAAGGCUGUCCUAUCG			5.79	12.7
GAGGCUGGUCAGAAGGCGCUGCAGGCUGCGUAGCGAGGAUAUGACAUGAGGAUCACCCAUGUGGUAGCUGAUCCUCGGCGUUUA			361	33.3
GGAUUUCCUGAGGAUAUUGCAUCACCUGAUUUAUAAGAAGGCAGAACAUGAGGAUCACCCAUGUGGGUAUUCGG			27.6	37.4
AUACUUAAUGAAGGAUAUCUUAGCAUAAACCUGAGAGAAGGUCAUUAUUACAUGAGGAUCACCCAUGUUGUGGUUAAUGGGUAA			264	327
AAAUUCUGAGGAUAUCGAUGUUUGUACAUGAGGAUCACCCAUGUCCUUUUUAUUUUUUCCCGAGAAGGCAGUGUAU			45	35.3
AAUUAUUGAUGAGGAUAUUGUGGUGAAACACGACAAGAAGGCAUUAUUCACAUGAGGAUCACCCAUGUGAGCCUGAUGCAUAUA			14.5	13.9
UUGUUGUAUGUAGGAUAUGCAUAUUGUUAUUAUGCAGAAGGACAUGAGGAUCACCCAUGUAUAUUAUUAUUAUAUAUUAUAUAU			27.7	43.9
GCUCUAUGCUAGAAGGCGUGAAACAUGAGGAUCACCCAUGUCAGAGAAAUGAGGAUAUAGCAUAGAGCAAAAGACGGAAACGUC	11.1	5.61		
GGGUGGCGUAGAGGAUAUGUGGUACAUGAGGAUCACCCAUGUGCAUAUGAUGUUCGUGUUUAUGUAUAGAAGGCUACGUCGCUA	12.5	12.3		
UGGCCGGAGACAGGAUAUGUGACUGCAUAGUGCACAGAAGGGUCUACAUGAGGAUCACCCAUGUCACCGAACGCCAAACCACAA	574	26.1		
UGUCCAUAGCAGAAGGACAUGUAUAAUCAUGAAAACAUGAGGAUCACCCAUGUAGGAUAUGCUAUGGACUAAGAGCGAAAGCUC			19.9	297
